Results from article PMC6859084 (Drug Design, Development and Therapy, 2019).
Read-outs that look alike come from different tables or passages of the source.

Key:
[1] = Pharmacokinetics after single oral dose of FDC or loose combination; format: in vivo, human; settings: FDC to loose combination
Outline: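 Healthy subjects, randomized open-label two-period crossover with 14-day washout, fasted overnight, single oral dose with 200 mL water. Heparinized blood drawn pre-dose to 72 h, centrifuged 1,800 rpm 8 min at 4°C, plasma mixed 1:1 with 5% formic acid, stored −70°C. LC-MS/MS (C18, positive ESI, MRM), validated 0.5–200 ng/mL. Non-compartmental parameters; log-transformed GMR from linear mixed-effects model.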

[2] = previously reported; cited from earlier work
LDL-C = settings: cited from earlier work

| Structure (SMILES) | AUClast Geometric Mean Ratio (90% CI) [1] | Cmax Geometric Mean Ratio (90% CI) [1] | half-life [2] [h] | LDL-C reduction (LDL-C; first week after rosuvastatin administration) [%] | LDL-C reduction (LDL-C; second week after rosuvastatin administration) [%] |
| --- | --- | --- | --- | --- | --- |
| N[C@@H](CC(=O)N1CCc2c(nc(C(F)(F)F)nc2C(F)(F)F)C1)CN1CC(F)(F)CCC1=O [Gemigliptin] | 1.02 (0.96–1.09) | 1.08 (0.99–1.18) | 17 |  |  |
| CC(C)c1nc(N(C)S(C)(=O)=O)nc(-c2ccc(F)cc2)c1/C=C/[C@@H](O)C[C@@H](O)CC(=O)O [Rosuvastatin] | 1.02 (0.95–1.09) | 1.09 (0.96–1.22) |  | 64 | 90 |
